In EPA's CvTdb concentration-time database:

Key:
Rat [1] = experiment: concentration in plasma after dosing; details: 0.5 h; dosed: Wyeth-14643; 5.0 mg/kg; oral; Male; Sprague-Dawley
Rat [2] = experiment: concentration in plasma after dosing; details: dosed: Wyeth-14643, 1.0 mg/kg, oral, Male, Sprague-Dawley
Rat [3] = experiment: concentration in heart after dosing; details: 6 h; dosed: Bis 2-Chloroethoxy Methane; 20 mg/kg; iv; Female; F344
Rat [4] = experiment: concentration in thymus after dosing; details: 1 h; dosed: Bis 2-Chloroethoxy Methane; 20 mg/kg; iv; Male; F344
Rat [5] = experiment: concentration in thymus after dosing; details: 8 h; dosed: Bis 2-Chloroethoxy Methane; 20 mg/kg; iv; Female; Harlan Sprague-Dawley
Rat [6] = experiment: concentration in plasma after dosing; details: 10 min; dosed: Bis 2-Chloroethoxy Methane; 20 mg/kg; iv; Male; F344
Rat [7] = experiment: concentration in thymus after dosing; details: 4 h; dosed: Bis 2-Chloroethoxy Methane; 20 mg/kg; iv; Female; F344
Rat [8] = experiment: concentration in brain after dosing; details: 0.5 h; dosed: Fluorotelomer alcohol 8+2; 80 mg/kg; oral; Female; Harlan Sprague Dawley
Rat [9] = experiment: concentration in brain after dosing; details: 12 h; dosed: Fluorotelomer alcohol 8+2; 80 mg/kg; oral; Female; Harlan Sprague Dawley
Rat [10] = experiment: concentration in liver after dosing; details: 12 h; dosed: Fluorotelomer alcohol 8+2; 80 mg/kg; oral; Female; Harlan Sprague Dawley
Rat [11] = experiment: concentration in brain after dosing; details: 6 h; dosed: Fluorotelomer alcohol 8+2; 24 mg/kg; oral; Male; Harlan Sprague Dawley
Rat [12] = experiment: concentration in brain after dosing; details: 12 h; dosed: Fluorotelomer alcohol 8+2; 24 mg/kg; oral; Male; Harlan Sprague Dawley
Rat [13] = experiment: concentration in kidney after dosing; details: 1 h; dosed: Fluorotelomer alcohol 8+2; 24 mg/kg; oral; Male; Harlan Sprague Dawley
Rat [14] = experiment: concentration in kidney after dosing; details: 3 h; dosed: Fluorotelomer alcohol 8+2; 80 mg/kg; oral; Female; Harlan Sprague Dawley
Rat [15] = experiment: concentration in plasma after dosing; details: dosed: Fluorotelomer alcohol 8+2, 12 mg/kg, iv, Male, F344
Rat [16] = experiment: concentration in kidney after dosing; details: 3 h; dosed: Fluorotelomer alcohol 8+2; 80 mg/kg; oral; Female; Harlan Sprague Dawley; remark: listed apart in the source
Rat [17] = experiment: concentration in brain after dosing; details: 864 h; dosed: Perfluorodecanoic acid; 10 mg/kg; oral; Male; Harlan Sprague Dawley
Rat [18] = experiment: concentration in brain after dosing; details: 1848 h; dosed: Perfluorodecanoic acid; 10 mg/kg; oral; Female; Harlan Sprague Dawley
Rat [19] = experiment: concentration in brain after dosing; details: 864 h; dosed: Perfluorodecanoic acid; 10 mg/kg; oral; Male; Harlan Sprague Dawley; remark: listed apart in the source
Rat [20] = experiment: concentration in plasma after dosing; details: dosed: Perfluorodecanoic acid, 2 mg/kg, iv, Male, F344
Rat [21] = experiment: concentration in kidney after dosing; details: 24 h; dosed: Perfluorodecanoic acid; 10 mg/kg; oral; Male; Harlan Sprague Dawley
Rat [22] = experiment: concentration in plasma after dosing; details: 30 h; dosed: Primidone; 130 mg/kg; oral; Female; F344
Rat [23] = experiment: concentration in liver after dosing; details: 6.667 h; dosed: Thiodiglycolic Acid; 20 mg/kg; iv; Female; Harlan Sprague Dawley
Rat [24] = experiment: concentration in liver after dosing; details: 6.667 h; dosed: Thiodiglycolic Acid; 20 mg/kg; iv; Female; Harlan Sprague Dawley; remark: listed apart in the source
Rat [25] = experiment: concentration in liver after dosing; details: 1 h; dosed: Thiodiglycolic Acid; 20 mg/kg; iv; Female; Harlan Sprague Dawley
Rat [26] = experiment: concentration in liver after dosing; details: 10 min; dosed: Thiodiglycolic Acid; 20 mg/kg; iv; Female; Harlan Sprague Dawley
Rat [27] = experiment: concentration in heart after dosing; details: 5.333 h; dosed: Thiodiglycolic Acid; 20 mg/kg; iv; Male; Harlan Sprague Dawley
Rat [28] = experiment: concentration in plasma after dosing; details: 3 h; dosed: Thiodiglycolic Acid; 20 mg/kg; iv; Female; Harlan Sprague Dawley
Rat [29] = experiment: concentration in plasma after dosing; details: 40 min; dosed: Thiodiglycolic Acid; 20 mg/kg; iv; Female; Harlan Sprague Dawley
Rat [30] = experiment: concentration in thymus after dosing; details: 40 min; dosed: Thiodiglycolic Acid; 20 mg/kg; iv; Female; Harlan Sprague Dawley
Rat [31] = experiment: concentration in plasma after dosing; details: 10 min; dosed: dichloroacetic acid; 10 mg/kg; iv; Male; F344
Rat [32] = experiment: concentration in plasma after dosing; details: 40 min; dosed: dichloroacetic acid; 40 mg/kg; oral; Female; Harlan Sprague Dawley
Rat [33] = experiment: concentration in plasma after dosing; details: dosed: dichloroacetic acid, 100 mg/kg, oral, Male, F344
human = details: dosed: trichloroethylene, 100 ppm, inhalation, duration: 4 hr, person
How it was run: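 A PubMed search, classifier screening and manual review identified published in vivo toxicokinetic studies, which together with two structured collections supplied concentration-versus-time and amount-versus-time points. Points were mostly digitised from plot screenshots with WebPlotDigitizer, otherwise copied from tables. Dose, route, subject details and medium were hand-curated from each paper, and sampling and analytical methods are those of the sources, often unreported.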

Cc1cccc(Nc2cc(Cl)nc(SCC(=O)O)n2)c1C
Details | concentration in plasma [µg/mL]
Rat [1] | 3.83

Rat [2]
Details | concentration in plasma [µg/mL]
0.25 h | 0.397
4 h | 0.308

ClCCOCOCCCl [Bis 2-Chloroethoxy Methane]
Details | concentration in heart [ng/g] | concentration in plasma [ng/mL] | concentration in thymus [ng/g]
Rat [3] | 28.6 | – | –
Rat [4] | – | – | 5370
Rat [5] | – | – | 13.2
Rat [6] | – | 11000 | –
Rat [7] | – | – | 76.5

OCCC(F)(F)C(F)(F)C(F)(F)C(F)(F)C(F)(F)C(F)(F)C(F)(F)C(F)(F)F [Fluorotelomer alcohol 8+2]
Details | concentration in brain [ng/g] | concentration in kidney [ng/g] | concentration in liver [ng/g]
Rat [8] | 4390 | – | –
Rat [9] | 571 | – | –
Rat [10] | – | – | 434
Rat [11] | 544 | – | –
Rat [12] | 151 | – | –
Rat [13] | – | 1140 | –
Rat [14] | – | 4360 | –
Rat [16] | – | 5170 | –

Rat [15]
Details | concentration in plasma [ng/mL]
0.5 h | 1410
9 h | 26.1

O=C(O)C(F)(F)C(F)(F)C(F)(F)C(F)(F)C(F)(F)C(F)(F)C(F)(F)C(F)(F)C(F)(F)F [Perfluorodecanoic acid]
Details | concentration in brain [ng/g] | concentration in kidney [ng/g]
Rat [17] | 867 | –
Rat [18] | 752 | –
Rat [19] | 917 | –
Rat [21] | – | 29300

Rat [20]
Details | concentration in plasma [ng/mL]
1 h | 6890
528 h | 4990
3360 h | 662

CCC1(c2ccccc2)C(=O)NC(=O)NC1=O [Phenobarbital]
Details | concentration in plasma [µg/mL]
Rat [22] | 2.12

O=C(O)CSCC(=O)O [Thiodiglycolic Acid]
Details | concentration in heart [ng/g] | concentration in liver [ng/g] | concentration in plasma [ng/mL] | concentration in thymus [ng/g]
Rat [23] | – | 7630 | – | –
Rat [24] | – | 2190 | – | –
Rat [25] | – | 62700 | – | –
Rat [26] | – | 70700 | – | –
Rat [27] | 383 | – | – | –
Rat [28] | – | – | 510 | –
Rat [29] | – | – | 4120 | –
Rat [30] | – | – | – | 3380

O=C(O)C(Cl)Cl [dichloroacetic acid]
Details | concentration in plasma [µg/mL]
Rat [31] | 7.78
Rat [32] | 10.6

Rat [33]
Details | concentration in plasma [µg/mL]
0.25 h | 15.5
6 h | 29.5

O=C(O)C(Cl)(Cl)Cl [trichloroacetic acid]
human
Details | amount in urine after dosing [mg]
1 h | 0.21
2 h | 0.25
4 h | 0.57
8 h | 2.37
12 h | 1.32
16 h | 0.93
24 h | 2.15
36 h | 4.32
48 h | 8.17
60 h | 7.79
72 h | 7.83
84 h | 6.95
96 h | 4.34
108 h | 4.56
120 h | 3.32
132 h | 3.23
144 h | 4
156 h | 2.44
168 h | 1.44
180 h | 2.55
